Measurements taken from ChEMBL document CHEMBL5584325, “Discovery of novel coumarin triazolyl and phenoxyphenyl triazolyl derivatives targeting amyloid beta aggregation-mediated oxidative stress and neuroinflammation for enhanced neuroprotection” (RSC Med Chem, 2024).
Calls of active or inactive are those of the source. The rule behind the calls is not given here.

Experiments:
[1] = target: T1, Amyloid-beta precursor protein (Homo sapiens, UniProt P05067); test: Inhibition of amyloid beta (1 to 42) (unknown origin) aggregation at 100 uM incubated for 48 hrs by ThioflavinT staining based fluorescence assay relative to control
T1 sequence (P05067 whole entry): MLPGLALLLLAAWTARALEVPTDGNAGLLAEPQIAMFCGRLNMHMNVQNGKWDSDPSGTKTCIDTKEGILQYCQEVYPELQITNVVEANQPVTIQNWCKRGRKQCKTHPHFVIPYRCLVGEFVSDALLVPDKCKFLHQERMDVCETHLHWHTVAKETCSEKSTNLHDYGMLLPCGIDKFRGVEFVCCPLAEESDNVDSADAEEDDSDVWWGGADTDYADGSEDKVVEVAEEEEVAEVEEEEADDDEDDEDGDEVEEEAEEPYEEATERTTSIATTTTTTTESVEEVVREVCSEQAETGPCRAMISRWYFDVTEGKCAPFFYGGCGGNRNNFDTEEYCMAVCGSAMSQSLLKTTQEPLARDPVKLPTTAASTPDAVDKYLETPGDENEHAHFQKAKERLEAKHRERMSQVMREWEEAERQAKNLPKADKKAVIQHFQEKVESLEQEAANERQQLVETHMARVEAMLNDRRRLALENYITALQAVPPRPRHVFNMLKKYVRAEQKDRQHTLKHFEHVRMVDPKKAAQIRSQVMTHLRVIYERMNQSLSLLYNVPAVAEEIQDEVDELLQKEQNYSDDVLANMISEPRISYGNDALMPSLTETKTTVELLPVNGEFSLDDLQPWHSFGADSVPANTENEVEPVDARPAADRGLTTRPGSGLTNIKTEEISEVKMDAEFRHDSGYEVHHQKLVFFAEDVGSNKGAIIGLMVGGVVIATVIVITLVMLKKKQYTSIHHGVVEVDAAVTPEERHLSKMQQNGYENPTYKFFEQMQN
How it was run: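 Compound in DMSO (1 μl of a 1 mM solution) mixed with 9 μl of 25 μM Aβ1–42 in Tris pH 7.4. Incubated 48 h at 37 °C without agitation, then 200 μl of 5 μM ThT added. Fluorescence read at ex 446/em 500 nm; % inhibition vs DMSO control, solvent blank subtracted.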

[2] = Octanol/water partition coefficient, log P of the compound incubated for 2 hrs under shaking condition by HPLC analysis; type: physicochemical
How it was run: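 Shake-flask log P: 10 mM stock (DMSO, or octanol for highly lipophilic compounds) partitioned between mutually saturated octanol and water at three phase ratios. Shaken 2 h at 25 ± 1 °C, phases separated, each phase quantified by C18 HPLC-UV. Mobile phase 0.1% formic acid:methanol 40:60; log P averaged over the three ratios.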

[3] = target: T1, Amyloid-beta precursor protein; test: Inhibition of amyloid beta (1 to 42) (unknown origin) aggregation incubated for 48 hrs by ThioflavinT staining based fluorescence assay
BV-2 [4] = test: Cytotoxicity against mouse BV-2 cells assessed as reduction in cell viability at 40 uM measured after 24 hrs by MTT assay; type: toxicity, cell-based; conditions: bv-2, 24 h
How it was run: (§1)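 BV-2 microglia grown in DMEM with 10% FBS, HEPES and Glutamax at 37 °C, 5% CO2, seeded overnight at 1 × 10^4 cells/well. Compound alone at 0–200 μM (range extended lower where needed) for 24 h. MTT 2 h at 37 °C, formazan dissolved in DMSO, A570 read. Used to pick non-toxic concentrations.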

BV-2 [5] = test: Neuroprotective activity in amyloid beta (1 to 42)-induced cytotoxicity in mouse BV-2 cells assessed as cell viability at 40 uM measured after 24 hrs by MTT assay (reference value: 54.96 +/- 1.12%); type: functional; conditions: read-out: Activity
[6] = Induction of ROS generation in mouse BV-2 cells at 40 uM measured after 24 hrs by DCFH-DA staining based fluorescence assay; type: toxicity, cell-based; conditions: bv-2, 24 h
How it was run: (§2)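 BV-2 cells seeded overnight at 1 × 10^4/well, compound alone (no Aβ). Cells loaded with 20 μM (final) DCFH-DA for 30 min at 37 °C, washed, then given conditioned medium for 24 h. Fluorescence read at ex […] nm. Expressed as % of control; n = 3 in triplicate, one-way ANOVA with LSD.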

BV-2 [7] = test: Neuroprotective activity in amyloid beta (1 to 42)-induced oxidative stress in mouse BV-2 cells assessed as intracellular ROS level at 40 uM measured after 24 hrs by DCFH-DA staining based fluorescence assay (reference value: 150.91 +/- 0.49%); type: functional
BV-2 [8] = test: Neuroprotective activity in amyloid beta (1 to 42)-induced inflammation in mouse BV-2 cells assessed as IL-1beta mRNA expression at 40 uM measured after 24 hrs by SYBR green staining based qRT-PCR analysis (reference value: 1.53 +/- 0.13%); type: functional
BV-2 [9] = test: Neuroprotective activity in amyloid beta (1 to 42)-induced inflammation in mouse BV-2 cells assessed as […] in IL-6 mRNA expression at 40 uM measured after 24 hrs by SYBR green staining based qRT-PCR analysis relative to control; type: functional
[10] = target: T1, Amyloid-beta precursor protein; test: Inhibition of amyloid beta (1 to 42) aggregation in mouse BV-2 cells exposed to amyloid-beta (1 to 42) (unknown origin) at 40 uM measured after 24 to 48 hrs by thioflavin T staining based fluorescence assay; type: cell-based; conditions: time 24-48 hrs
SH-SY5Y [11] = test: Neuroprotective activity against human SH-SY5Y cells co-cultured with 40 uM compound pretreated BV-2 cells exposed to amyloid beta (1 to 42) assessed as cell viability measured after 24 hrs by MTT assay (reference value: 80.62 +/- 0.86%); type: functional; conditions: read-out: Activity
BV-2 [12] = test: Neuroprotective activity in amyloid beta (1 to 42)-induced inflammation in mouse BV-2 cells assessed as TNFalpha mRNA expression at 40 uM measured after 24 hrs by SYBR green staining based qRT-PCR analysis (reference value: 1.73 +/- 0.22%); type: functional
BV-2 [13] = test: Cytotoxicity against mouse BV-2 cells assessed as reduction in cell viability at 20 uM measured after 24 hrs by MTT assay; type: toxicity, cell-based; conditions: bv-2, 24 h; how it was run: as §1
BV-2 [14] = test: Neuroprotective activity in amyloid beta (1 to 42)-induced cytotoxicity in mouse BV-2 cells assessed as cell viability at 20 uM measured after 24 hrs by MTT assay (reference value: 54.96 +/- 1.12%); type: functional; conditions: read-out: Activity
BV-2 [15] = test: Neuroprotective activity in amyloid beta (1 to 42)-induced morphological changes in mouse BV-2 cells at 20 uM; type: functional, cell-based
BV-2 [16] = test: Cytotoxicity against mouse BV-2 cells assessed as reduction in cell viability at 150 uM measured after 24 hrs by MTT assay; type: toxicity, cell-based; conditions: bv-2, 24 h; how it was run: as §1
BV-2 [17] = test: Neuroprotective activity in amyloid beta (1 to 42)-induced cytotoxicity in mouse BV-2 cells assessed as cell viability at 150 uM measured after 24 hrs by MTT assay (reference value: 54.96 +/- 1.12%); type: functional; conditions: read-out: Activity
BV-2 [18] = test: Cytotoxicity against mouse BV-2 cells assessed as reduction in cell viability at 10 to 200 uM measured after 24 hrs by MTT assay; type: toxicity, cell-based; conditions: bv-2, 24 h, dose 10-200 µM; how it was run: as §1
BV-2 [19] = test: Cytotoxicity against mouse BV-2 cells assessed as reduction in cell viability at 2.5 uM measured after 24 hrs by MTT assay; type: toxicity, cell-based; conditions: bv-2, 24 h; how it was run: as §1
BV-2 [20] = test: Neuroprotective activity in amyloid beta (1 to 42)-induced cytotoxicity in mouse BV-2 cells assessed as cell viability at 2.5 uM measured after 24 hrs by MTT assay (reference value: 54.96 +/- 1.12%); type: functional; conditions: read-out: Activity
[21] = Induction of ROS generation in mouse BV-2 cells at 2.5 uM measured after 24 hrs by DCFH-DA staining based fluorescence assay; type: toxicity, cell-based; conditions: bv-2, 24 h; how it was run: as §2
BV-2 [22] = test: Neuroprotective activity in amyloid beta (1 to 42)-induced oxidative stress in mouse BV-2 cells assessed as intracellular ROS level at 2.5 uM measured after 24 hrs by DCFH-DA staining based fluorescence assay (reference value: 150.91 +/- 0.49%); type: functional
BV-2 [23] = test: Neuroprotective activity in amyloid beta (1 to 42)-induced inflammation in mouse BV-2 cells assessed as TNFalpha mRNA expression at 2.5 uM measured after 24 hrs by SYBR green staining based qRT-PCR analysis (reference value: 1.73 +/- 0.22%); type: functional
BV-2 [24] = test: Neuroprotective activity in amyloid beta (1 to 42)-induced inflammation in mouse BV-2 cells assessed as IL-1beta mRNA expression at 2.5 uM measured after 24 hrs by SYBR green staining based qRT-PCR analysis (reference value: 1.53 +/- 0.13%); type: functional
BV-2 [25] = test: Neuroprotective activity in amyloid beta (1 to 42)-induced inflammation in mouse BV-2 cells assessed as change in IL-6 mRNA expression at 2.5 uM measured after 24 hrs by SYBR green staining based qRT-PCR analysis; type: functional, cell-based
[26] = target: T1, Amyloid-beta precursor protein; test: Inhibition of amyloid beta (1 to 42) aggregation in mouse BV-2 cells exposed to amyloid-beta (1 to 42) (unknown origin) at 2.5 uM measured after 24 to 48 hrs by thioflavin T staining based fluorescence assay; type: cell-based; conditions: time 24-48 hrs
BV-2 [27] = test: Neuroprotective activity in amyloid beta (1 to 42)-induced morphological changes in mouse BV-2 cells assessed as appearance of healthy cells at 2.5 uM; type: functional, cell-based
SH-SY5Y [28] = test: Neuroprotective activity against human SH-SY5Y cells co-cultured with 2.5 uM compound pretreated BV-2 cells exposed to amyloid beta (1 to 42) assessed as cell viability measured after 24 hrs by MTT assay (reference value: 80.62 +/- 0.86%); type: functional; conditions: read-out: Activity
[29] = target: T1, Amyloid-beta precursor protein; test: Inhibition of amyloid beta (1 to 42) (unknown origin) aggregation assessed as reduction in amyloid beta fibril formation at 2.5 uM measured after 48 hrs by transmission electron microscopy
[30] = target: T1, Amyloid-beta precursor protein; test: Inhibition of amyloid beta (1 to 42) (unknown origin) aggregation assessed as appearance of collapsed amyloid beta fibrils at 2.5 uM measured after 48 hrs by transmission electron microscopy

Row | SMILES | inhibition [1] [%] | logP at 2 h [2] | IC50 [3] [µM] | also measured
1 | O=C(OCc1cn(-c2cc3ccccc3oc2=O)nn1)c1ccccc1O | < 50 | 2.65 |  | 
2 | COc1cc(/C=C/C(=O)NCc2cn(-c3ccc(Oc4ccccc4)cc3)nn2)ccc1O | > 50 | 4.44 | 0.04 | Activity (BV-2 [4]): Non-Toxic; viability at 40 µM (BV-2 [5]): 60.8%; Activity [6]: Non-Toxic; Activity (BV-2 [7]): 137.18%; Activity (BV-2 [8]): 0.05%; Activity (BV-2 [9]): 2.04%; inhibition [10]: Active; viability at 40 µM (SH-SY5Y [11]): 87.2%
3 | COc1cc(C(=O)NCc2cn(-c3cc4ccccc4oc3=O)nn2)ccc1O | < 50 | 1.95 |  | 
4 | O=C(Cc1ccccc1[N+](=O)[O-])NCc1cn(-c2cc3ccccc3oc2=O)nn1 | > 50 | 1.9 | 11.6 | 
5 | O=C(NCc1cn(-c2ccc(Oc3ccccc3)cc2)nn1)c1ccccc1O | < 50 |  |  | logP ([2]; 2 h): Not Determined(Insoluble)
6 | COc1cc(/C=C/C(=O)NCc2cn(-c3cc4ccccc4oc3=O)nn2)ccc1O | < 50 | 2.65 |  | Activity (BV-2 [4]): Non-Toxic; viability at 40 µM (BV-2 [5]): 75.4%; Activity [6]: Non-Toxic; Activity (BV-2 [7]): 76.83%; Activity (BV-2 [12]): 0.64%; Activity (BV-2 [8]): 0.47%; Activity (BV-2 [9]): inactive; inhibition [10]: Active; viability at 40 µM (SH-SY5Y [11]): 88.3%
7 | COc1cc(C(=O)NCc2cn(-c3ccc(Oc4ccccc4)cc3)nn2)ccc1O | > 50 | 4.26 | 1.15 | Activity (BV-2 [13]): Non-Toxic; viability at 20 µM (BV-2 [14]): 34.5%; Activity (BV-2 [15]): Active
8 | COc1cc(/C=C/C(=O)CC(=O)/C=C/c2ccc(O)c(OC)c2)ccc1O | > 50 |  |  | 
9 | O=C(NCc1cn(-c2cc3ccccc3oc2=O)nn1)c1ccccc1O | < 50 | 2.02 |  | 
10 | O=C(OCc1cn(-c2ccc(Oc3ccccc3)cc2)nn1)c1ccccc1 | > 50 | 5.19 | 4.73 | Activity (BV-2 [13]): Non-Toxic; viability at 20 µM (BV-2 [14]): 54.1%
11 | O=C(NCc1cn(-c2ccc(Oc3ccccc3)cc2)nn1)c1ccccc1 | < 50 | 4.21 |  | Activity (BV-2 [16]): Non-Toxic; viability at 150 µM (BV-2 [17]): 31.6%
12 | O=C(NCc1cn(-c2cc3ccccc3oc2=O)nn1)c1ccccc1 | < 50 | 2.25 |  | 
13 | COc1cc(C(=O)OCc2cn(-c3cc4ccccc4oc3=O)nn2)ccc1O | < 50 | 2.61 |  | 
14 | O=C(Cc1ccccc1[N+](=O)[O-])OCc1cn(-c2cc3ccccc3oc2=O)nn1 | > 50 | 2.41 | 17.7 | 
15 | COc1cc(C(=O)OCc2cn(-c3ccc(Oc4ccccc4)cc3)nn2)ccc1O | > 50 | 4.47 | 0.003 | Activity (BV-2 [18]): Toxic
16 | COc1cc(/C=C/C(=O)OCc2cn(-c3cc4ccccc4oc3=O)nn2)ccc1O | > 50 | 2.64 | 0.008 | Activity (BV-2 [19]): Non-Toxic; viability at 2.5 µM (BV-2 [20]): 71.3%; Activity [21]: Non-Toxic; Activity (BV-2 [22]): 107.04%; Activity (BV-2 [23]): 1.09%; Activity (BV-2 [24]): 0.71%; Activity (BV-2 [25]): inactive; inhibition [26]: Active; Activity (BV-2 [27]): Active; viability at 2.5 µM (SH-SY5Y [28]): 91.5%; inhibition [29]: Active; inhibition [30]: Active
17 | O=C(OCc1cn(-c2ccc(Oc3ccccc3)cc2)nn1)c1ccccc1O | < 50 | 5.18 |  | 
18 | O=C(Cc1ccccc1[N+](=O)[O-])NCc1cn(-c2ccc(Oc3ccccc3)cc2)nn1 | > 50 | 3.76 | 69.2 | 
19 | O=C(OCc1cn(-c2cc3ccccc3oc2=O)nn1)c1ccccc1 | < 50 | 2.38 |  | 
20 | O=C(Cc1ccccc1[N+](=O)[O-])OCc1cn(-c2ccc(Oc3ccccc3)cc2)nn1 | > 50 | 4.29 | 36.7 | 
